Assays:
L1210 [1] = assay: Antitumor activity in mouse L1210 cells allografted in mouse assessed as increase in survival time at optimal dose administered qd on days 1 to 5 of challenge relative to control; format: functional
Outline: (§1)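 Mouse leukemia survival test run under standard National Cancer Institute protocols. T/C = (treated-animal average survival time / control-animal average survival time) × 100%. Optimum dose is expressed as mg/kg/dose. T/C data were duplicated in separate experiments except where a footnote states that confirmation was not run.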

P388 = assay: Antitumor activity in mouse P388 cells allografted in mouse assessed as increase in survival time at optimal dose administered qd on days 1 to 9 of challenge relative to control; format: functional; outline: as §1
L1210 [2] = assay: Inhibition of DNA synthesis in mouse L1210 cells assessed as inhibition of tritiated thymidine incorporation into nucleic acids; format: functional; conditions: read-out: ED50 (the source's name)
Outline: (§2)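 Cultured L1210 cells were labeled with tritiated thymidine (DNA) or tritiated uridine (RNA), and label incorporation into the isolated nucleic acids was measured. The ED50 is the drug concentration that inhibits this incorporation by 50%. Other details are referenced to earlier work.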

L1210 [3] = assay: Inhibition of RNA synthesis in mouse L1210 cells assessed as inhibition of tritiated uridine incorporation into nucleic acids; format: functional; conditions: read-out: ED50 (the source's name); outline: as §2
Mus musculus = organism: Mus musculus; assay: Acute toxicity in mouse; format: organism-based; conditions: in vivo
L1210 [4] = assay: Antitumor activity in mouse L1210 cells allografted in mouse assessed as increase in survival time at optimal dose administered qd on days 1 to 16 of challenge relative to control; format: functional; outline: as §1
L1210 [5] = assay: Antitumor activity in mouse L1210 cells allografted in mouse assessed as increase in survival time at optimal dose administered as single dose relative to control; format: functional; outline: as §1
L1210 [6] = assay: Antitumor activity in mouse L1210 cells allografted in mouse assessed as increase in survival time at 400 mg/kg administered as single dose relative to control; format: functional; outline: as §1
L1210 [7] = assay: Antitumor activity in mouse L1210 cells allografted in mouse assessed as increase in survival time at optimal dose administered qd on days 1 to 9 of challenge relative to control; format: functional; outline: as §1

Structure (SMILES)	T/C (L1210 [1]) [%]	T/C (P388) [%]	EC50 (L1210 [2]) [µM]	EC50 (L1210 [3]) [µM]	Activity (Mus musculus)	T/C (L1210 [4]) [%]	T/C (L1210 [5]) [%]	T/C (L1210 [6]) [%]	T/C (L1210 [7]) [%]
Cn1cnc([N+](=O)[O-])c1Sc1nc(N)nc2c1ncn2[C@H]1C[C@H](O)[C@@H](CO)O1	173	161	25	11	Non-toxic	–	–	–	–
CSc1nc(N)nc2c1ncn2[C@H]1C[C@H](O)[C@@H](CO)O1	128	–	27	24	Non-toxic	–	–	–	–
Nc1nc2c(ncn2[C@@H]2C[C@H](O)[C@@H](CO)O2)c(=S)[nH]1	161	168	> 100	> 100	–	174	–	–	–
Nc1nc(SCc2ccccc2)c2ncn([C@H]3C[C@H](O)[C@@H](CO)O3)c2n1	–	–	–	–	Non-toxic	–	172	157	–
Nc1nc(SCc2ccccc2)c2ncn([C@@H]3C[C@H](O)[C@@H](CO)O3)c2n1	144	–	–	–	Non-toxic	–	–	–	–
CSc1nc(N)nc2c1ncn2[C@@H]1C[C@H](O)[C@@H](CO)O1	<125	<125	> 100	> 100	Non-toxic	–	–	–	–
C=CCSc1nc(N)nc2c1ncn2[C@H]1C[C@H](O)[C@@H](CO)O1	179	181	5.5	3	Non-toxic	–	–	–	–
C=CCSc1nc(N)nc2c1ncn2[C@@H]1C[C@H](O)[C@@H](CO)O1	<125	<125	> 100	> 100	Non-toxic	–	–	–	–
Cc1cccc(CSc2nc(N)nc3c2ncn3[C@H]2C[C@H](O)[C@@H](CO)O2)n1	153	<125	64	31	Non-toxic	–	–	–	–
Cc1cccc(CSc2nc(N)nc3c2ncn3[C@@H]2C[C@H](O)[C@@H](CO)O2)n1	<125	<125	79	72	Non-toxic	–	–	–	–
Cn1cnc([N+](=O)[O-])c1Sc1nc(N)nc2c1ncn2[C@@H]1C[C@H](O)[C@@H](CO)O1	137	<125	> 100	> 100	Non-toxic	–	–	–	–
CC(=O)OC[C@H]1O[C@@H](n2cnc3c(=S)[nH]c(N)nc32)C[C@@H]1OC(C)=O	156	174	–	–	–	–	–	–	–
CC(=O)OC[C@H]1O[C@H](n2cnc3c(=S)[nH]c(N)nc32)C[C@@H]1OC(C)=O	<125	–	–	–	–	–	–	–	–
CSc1nc(NC(C)=O)nc2c1ncn2[C@H]1C[C@H](O)[C@@H](CO)O1	<125	–	–	–	Non-toxic	–	–	–	–
Nc1nc2c(ncn2[C@H]2C[C@H](O)[C@@H](CO)O2)c(=S)[nH]1 [ATEGANOSINE]	219	138	> 100	50	–	–	–	–	208

From ChEMBL document CHEMBL3244108, “Potential antitumor agents. Some sulfur-substituted derivatives of alpha- and beta-2'-deoxythioguanosine” (J Med Chem, 1977)
